Screening results: PubChem, The Scripps Research Institute Molecular Screening Center
A selection: hits, their analogues and other compounds. The true share with any hit is near 4.2%.
OX1R antag-1: human HCRTR1 antagonism. O43613. CHO/OX1R cells, Fluo-8 calcium fluorescence, orexin A. inhibition, % at 5 µM. hit rate 0.43% among 330,000;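 active = inhibition above its plate's threshold, mean inhibition of all tested compounds on the plate plus 3 SD, cut at about 37% in these data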;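 note: 0% = orexin A challenge wells and 100% = SB-334867-A antagonist wells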
TAAR1 ag: agonists of human TAAR1. Q96RJ0. hit rate 0.99% among 360,000. CHO RD-HGA16 TAAR1, Fluo-8 calcium fluorescence; vehicle wells 0%, saturating PEA agonist 100%. activation, % at 3 µM;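 active = activation above the mean activation of all test compounds in the run plus 3 SD, cut at about 38% in these data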
Target sequence (Q96RJ0 whole entry, looked up): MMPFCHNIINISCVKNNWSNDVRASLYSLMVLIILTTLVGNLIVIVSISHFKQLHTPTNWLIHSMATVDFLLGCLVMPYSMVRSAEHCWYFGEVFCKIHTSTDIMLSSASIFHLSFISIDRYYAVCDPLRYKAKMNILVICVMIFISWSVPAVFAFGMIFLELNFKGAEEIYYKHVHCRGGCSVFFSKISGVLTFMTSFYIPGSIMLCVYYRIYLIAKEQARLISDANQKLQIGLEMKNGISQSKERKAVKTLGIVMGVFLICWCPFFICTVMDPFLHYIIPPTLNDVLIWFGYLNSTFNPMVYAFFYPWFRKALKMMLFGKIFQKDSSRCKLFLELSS
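Test system: RD-HGA16 (CHO) cells co-expressing Gα16 and hTAAR1; dosing: one-point dosing at 3 µM (nominal); timing: 17-24 h seeding, 75 min 37 °C dye, 30 min RT; signal: kinetic Fluo-8 calcium fluorescence; read-out basis: % activation relative to PEA EC100 response; controls: DMSO and PEA EC100; replicates: n 1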
CHO parental Ca: counter-screen: ATP calcium response change in parental CHO cells | inhibition, % at 5.6 µM | parental CHO-K1, ATP-induced calcium, Fluo-8 fluorescence | hit rate 0.63% among 330,000 | AID 463079;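 active = inhibition above that plate's mean sample inhibition plus 3 SD, cut at about 26% in these data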;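 note: 0% = ATP-challenged DMSO wells and 100% = DMSO wells without ATP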
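Material – parental CHO cells · Reagent – ATP stimulus · Compound – single nominal dose of 5.6 µM per compound · Detection – Fluo-8 fluorescence · Read-out basis – percent inhibition of calcium signal · Controls – ATP-challenged DMSO wells low, unchallenged DMSO wells high · Repeats – no replicates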
GalR3 antag: human GalR3 antagonism; O60755; HEK293 GalR3-CNG cAMP membrane potential fluorescence; galR3 body fused to GalR1 C-terminus; inhibition, % at 3 µM; hit rate 0.44% among 360,000; AID 651719;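 active = inhibition above the screen-wide average plus 3 SD, cut at about 13% in these data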;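 note: forskolin and galanin both at EC90 stimulate the cells; cAMP rise reported by CNG channel membrane potential dye signal; 0% = forskolin plus galanin with DMSO and 100% = forskolin alone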
Target sequence (O60755 1-299 limits assumed): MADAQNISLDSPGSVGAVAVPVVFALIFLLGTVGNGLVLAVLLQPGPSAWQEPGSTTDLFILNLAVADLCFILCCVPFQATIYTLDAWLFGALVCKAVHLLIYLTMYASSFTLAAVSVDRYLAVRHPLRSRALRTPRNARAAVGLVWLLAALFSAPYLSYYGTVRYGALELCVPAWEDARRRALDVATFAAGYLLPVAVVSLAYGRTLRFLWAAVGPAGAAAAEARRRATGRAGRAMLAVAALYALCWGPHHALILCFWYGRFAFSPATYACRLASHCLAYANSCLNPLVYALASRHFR
OX1R antag-2: blocks the human orexin 1 receptor; O43613; OX1R-expressing cells, FRET antagonist read-out; inhibition, % at 6.6 µM; hit rate 1.8% among 330,000; AID 485270; in the data active = inhibition mostly above about 38%, no sharp cut-off; inactive = mostly below about 40%;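 note: 0% = agonist challenge alone and 100% = reference antagonist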
TAAR1 antag: antagonists of human TAAR1; Q96RJ0; inhibition, % at 3 µM; hit rate 1.5% among 360,000; CHO RD-HGA16 TAAR1, Fluo-8 calcium fluorescence, antagonist;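 active = inhibition above a per-plate cutoff, the mean inhibition of test compounds on that plate plus 3 SD, cut at about 49% in these data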;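 note: 0% = DMSO plus EC80 beta-PEA response and 100% = DMSO alone without agonist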
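Assay system: RD-HGA16 CHO cells with stable hTAAR1 and Gα16 / Reagent: EC80 β-phenethylamine stimulus / Doses: 3 µM, single point / Timing: dye loading 75 min at 37 °C, then 30 min room temperature / Measured by: Fluo-8 intracellular calcium dye fluorescence, real-time kinetic reads / Controls: vehicle wells and EC80 agonist wells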
TAAR1 ag conf: confirmation of human TAAR1 agonists | shares compounds with TAAR1 ag | CHO RD-HGA16 TAAR1, Fluo-8 calcium fluorescence; scaled: DMSO 0%, maximal phenethylamine 100% | hit rate 82% among 2,400 | activation, % at 3 µM | AID 651783;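 active = activation above a cutoff set at the run's mean compound activation plus 3 SD, cut at about 39% in these data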
Ga16 nonsel ag: counter-screen for TAAR1 agonists: nonselective agonists in parental cells; shares compounds with TAAR1 ag; CHO-Ga16 parental, Fluo-8 calcium fluorescence; normalized to maximal ATP response, DMSO zero; activation, % at 3 µM; hit rate 50% among 2,400; AID 651787;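 active = activation above the run cutoff, the mean activation over all tested wells plus 3 SD, cut at about 12% in these data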;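 note: 0% = DMSO wells and 100% = maximal ATP response on the peak over basal ratio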
TAAR1 desens: counter-screen for human TAAR1 agonists: agonists that desensitize TAAR1; shares compounds with TAAR1 ag; CHO RD-HGA16 hTAAR1, Fluo-8 calcium, beta-PEA response inhibition; inhibition, % at 3 µM; hit rate 46% among 2,400;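 active = inhibition above the run cutoff, the mean inhibition of all test compounds plus 3 SD, cut at about 49% in these data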;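 note: beta-PEA stimulus applied at its EC80; loss of beta-PEA calcium signal after compound pretreatment read as receptor desensitization; 0% = DMSO with beta-PEA at EC80 and 100% = DMSO alone without agonist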
Ga16 nonsel ant: counter-screen for TAAR1 agonists: nonselective Ga16 antagonists; shares compounds with TAAR1 ag; CHO-Ga16 ATP-induced calcium, Fluo-8 fluorescence; inhibition, % at 3 µM; hit rate 39% among 2,400;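 active = inhibition above the plate's mean compound inhibition plus 3 SD, computed per plate, cut at about 22% in these data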;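 note: 0% = EC80 ATP with DMSO and 100% = DMSO wells without ATP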
Starred values were filed as active, the others as inactive; . = no result given.

SMILES	OX1R antag-1	TAAR1 ag	CHO parental Ca	GalR3 antag	OX1R antag-2	TAAR1 antag	TAAR1 ag conf	Ga16 nonsel ag	TAAR1 desens	Ga16 nonsel ant
COc1ccc(NC2CS(=O)(=O)CC2NCc2ccco2)cc1 (stereo not drawn)	-3	-1	-12	4	8	4	.	.	.	.
COc1ccc2ccccc2c1-c1sc(Nc2ccccc2)n[n+]1-c1ccc(F)cc1	-10	64*	-11	-3	15	-12	52*	25*	46	37*
COc1cccc(-c2c(C(=O)N/N=C(\C)c3ccc(Cl)s3)nnn2-c2nonc2N)c1	1	89*	5	0	13	59*	82*	52*	64*	39*
Cc1csc(SCC(=O)Nc2ccc3c(c2)OCCO3)n1	-19	0	3	4	8	-7	.	.	.	.
Cc1nnc(SCc2ccccc2)n1N	-12	11	-1	0	13	-7	.	.	.	.
COc1ccc(CNC(=O)Cc2cccs2)cc1	-2	.	3	.	4	.	.	.	.	.
COC(=O)c1cccc(C(=O)N2CCCC(C(=O)c3cccc(OC(C)C)c3)C2)c1 (stereo not drawn)	-7	53*	-2	-6	15	-4	-2	2	6	6
CCc1ccc(C(=O)Cn2cnc3cc([N+](=O)[O-])ccc3c2=O)cc1	-16	0	-8	-5	29	5	.	.	.	.
COc1ccc(C)cc1S(=O)(=O)N1CCC2(CC1)OCCN2S(=O)(=O)c1cccs1	-16	6	-14	-4	2	2	.	.	.	.
Cn1c(=O)c2c(nc(CN3CCN(c4ccccc4F)CC3)n2CCN2CCOCC2)n(C)c1=O	-17	6	-10	0	7	2	.	.	.	.
CCC(c1nnnn1Cc1ccco1)N(CCc1ccccc1)Cc1cc2cc(C)ccc2[nH]c1=O (stereo not drawn)	-27	.	-34	-3	14	.	.	3	.	6
O=C(N[C@@H](Cc1cccnc1)C(=O)N1CCC[C@H]1C(=O)NCCc1ccccc1Cl)C1CC1	.	46*	.	-7	.	26	70*	0	58*	6
Nc1sc2c(c1C(=O)NCCc1ccccc1)CCCC2	.	76*	.	-4	.	64*	90*	2	79*	8
Cc1cccc(-c2noc(CN(C(=O)/C=C/c3ccccc3Cl)C(C)C)n2)c1	-13	1	-4	-9	15	-7	.	.	.	.
O=C(CNC(=O)c1cccc(Cl)c1)N/N=C/C=C/c1ccccc1	-12	46*	-11	-6	12	31	77*	15*	67*	-4
Cc1onc(-c2ccccc2)c1C(=O)NNC(=S)NC(=O)c1ccc(Cl)cc1Cl	-8	132*	3	-9	3	108*	149*	121*	107*	92*
O=C(CCS(=O)(=O)c1cccc2nsnc12)N1CCN(Cc2ccc3c(c2)OCO3)CC1	-19	1	-7	-5	22	10	.	.	.	.
C=CCn1c(SCC)nc(O)cc1=O	-21	14	-13	-5	29	-1	.	.	.	.
CCCCc1c(-c2ccccc2OC)ncn1CCc1cccc(Cl)c1	.	66*	.	-8	.	47	84*	19*	83*	34*
Cc1oc(=O)c(NC(=O)c2cccc(Cl)c2)cc1C(=O)c1ccccc1	-14	55*	-15	-5	11	28	11	10	37	31*
CCCCNc1ccc(S(N)(=O)=O)cc1[N+](=O)[O-]	-11	.	-3	.	42	.	.	.	.	.
CC(C)C(NC(=O)c1ccc(Cl)cc1Cl)C(=O)NCCc1ccccn1 (stereo not drawn)	.	-1	.	0	.	-2	.	.	.	.
Cc1ccc(-c2csc(NC(=O)c3cc([N+](=O)[O-])ccc3N3CCOCC3)n2)cc1	-9	0	1	0	0	-29	.	.	.	.
COc1cc(/C=C2\SC(=O)N(CCN)C2=O)ccc1OS(=O)(=O)c1cc(C)ccc1C	.	54*	.	-3	.	-3	72*	29*	57*	18
O=C(NCC(c1ccco1)N1CCc2ccccc2C1)C(=O)Nc1ccc(F)cc1F (stereo not drawn)	-7	58*	-16	-3	21	14	41*	5	10	16
SMILES	OX1R antag-1	TAAR1 ag	CHO parental Ca	GalR3 antag	OX1R antag-2	TAAR1 antag	TAAR1 ag conf	Ga16 nonsel ag	TAAR1 desens	Ga16 nonsel ant
O=C(CC1C(=O)NCCN1CCCc1ccccc1)NCCc1ccccc1F (stereo not drawn)	-1	75*	-30	2	3	44	93*	1	72*	0
N#Cc1c(-c2ccncc2)c2c([nH]c1=O)-c1ccccc1OC2	-16	1	-12	0	15	-20	.	.	.	.
CCc1nccn1-c1cc(C(C)(C)C)nc2c(-c3ccc(Cl)cc3)cnn12	1	13	-1	-2	7	-11	.	.	.	.
COc1cc(SC)ccc1C(=O)Nc1cccc(S(=O)(=O)NC2=NCCCCC2)c1	-33	13	-14	4	25	20	.	.	.	.
C#CC1(O)CCC2C3CCC4=Cc5oncc5CC4(C)C3CCC21C (stereo not drawn)	.	51*	.	.	.	65*	62*	31*	70*	35*
Cc1c(C=NNc2ccccc2)[nH]c(=O)[nH]c1=O	.	58*	.	-3	.	2	72*	3	36	11
Cc1nc(-c2cccc3ccccc23)ccc1C(=O)O	-5	1	-6	1	0	0	.	.	.	.
COCCCn1c(O)c(/C=C2\N=C(C#N)C(=Nc3ccc(C)cc3)O2)sc1=S	34	52*	39*	-7	17	74*	20	15*	10	25*
CCN(CC)c1ccc(/C=C(\C#N)C(=O)c2ccc(Br)cc2)cc1	78*	215*	54*	-6	13	91*	315*	325*	105*	103*
COc1ccc(C(=O)COC(=O)c2cc([N+](=O)[O-])ccc2N2CCOCC2)c(OC)c1	-18	2	-11	1	33	23	.	.	.	.
O=C(N[C@@H](Cc1cccnc1)C(=O)N1CCC[C@H]1C(=O)NCCc1ccccc1Cl)c1cccs1	.	48*	.	-2	.	48	82*	4	84*	4
